# Measurements taken from ChEMBL document CHEMBL4393708, “Pyridinylimidazoles as dual glycogen synthase kinase 3β/p38α mitogen-activated protein kinase inhibitors” (Eur J Med Chem, 2019).
# What was measured:
# [1] = target: T1, Glycogen synthase kinase-3 beta (Homo sapiens, UniProt P49841); assay: Competitive inhibition of human recombinant full length GSK3beta using YRRAAVPPSPSLSRHSSPHQ(pS)EDEEE as substrate preincubated with enzyme for 10 mins followed by substrate and 25 uM ATP addition measured after 60 mins by ADP-Glo luminescence assay
# In short: (§1)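 Compounds in serial dilutions were preincubated with kinase for 10 min at rt. Substrate/ATP was then added and the reaction ran 60 min at rt. ADP-Glo reagent 60 min, detection reagent 30 min, then luminescence read (500 ms integration).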
# Target sequence in this assay (P49841 whole entry): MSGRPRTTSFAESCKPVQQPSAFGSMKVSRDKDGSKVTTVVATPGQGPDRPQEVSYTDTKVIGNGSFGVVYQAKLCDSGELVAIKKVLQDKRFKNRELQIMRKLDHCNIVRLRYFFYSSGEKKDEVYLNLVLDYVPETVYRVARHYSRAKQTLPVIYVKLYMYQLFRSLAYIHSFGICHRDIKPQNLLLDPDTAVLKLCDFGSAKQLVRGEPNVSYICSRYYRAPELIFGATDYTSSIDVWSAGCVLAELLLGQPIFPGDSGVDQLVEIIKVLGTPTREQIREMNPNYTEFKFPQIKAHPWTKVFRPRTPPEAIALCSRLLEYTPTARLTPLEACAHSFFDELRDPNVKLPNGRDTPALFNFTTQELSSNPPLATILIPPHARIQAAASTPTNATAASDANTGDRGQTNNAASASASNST
# [2] = target: Glycogen synthase kinase-3 alpha (Homo sapiens, UniProt P49840); assay: Inhibition of human recombinant full length GSK3alpha using YRRAAVPPSPSLSRHSSPHQ(pS)EDEEE as substrate preincubated with enzyme for 10 mins followed by substrate and 25 uM ATP addition measured after 60 mins by ADP-Glo luminescence assay
# In short: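 Recombinant human GSK3α at 0.50 ng/µL, 25 µM ATP, 0.2 µg/µL substrate G50-58, serial compound dilutions. Kinase was preincubated with compound 10 min at rt, then run 60 min at rt after substrate/ATP addition. ADP-Glo reagent 60 min, detection reagent 30 min, luminescence read. Uninhibited-kinase and ATP/substrate-only controls were included.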
# [3] = target: T1, Glycogen synthase kinase-3 beta; assay: Competitive inhibition of human recombinant full length GSK3beta using YRRAAVPPSPSLSRHSSPHQ(pS)EDEEE as substrate preincubated with enzyme for 10 mins followed by substrate and 100 uM ATP addition measured after 60 mins by ADP-Glo luminescence assay
# In short: as §1, with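 “Recombinant human GSK3β at 0.58 ng/µL with 0.2 µg/µL substrate G50-58; ATP at 25 µM, 100 µM or 500 µM, each as its line states. Compounds” for “Compounds”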
# Target sequence in this assay (P49841 whole entry): as the sequence (P49841 whole entry) above
# [4] = Metabolic stability in human liver microsomes assessed as parent compound remaining after 20 mins by LC-MS analysis relative to control; type: ADME, Microsome; conditions: read-out: Stability
# [5] = Metabolic stability in human liver microsomes assessed as parent compound remaining after 240 mins by LC-MS analysis relative to control; type: ADME, Microsome; conditions: read-out: Stability
# [6] = Plasma clearance in RjOrl:Swiss CD-1 mouse at 10 mg/kg, iv administered as single dose measured after 10 mins by LC-MS analysis; type: ADME, organism-based
# In short: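 Adult male mice received a single 10 mg/kg intravenous injection. Plasma was sampled at 10, 30 and 120 min after dosing. Samples were prepared and analyzed by LC-MS.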
# [7] = target: CYP1A2 (Homo sapiens, UniProt P05177); assay: Inhibition of human recombinant CYP1A2 expressed in baculovirus infected insect cells using 3-cyano-7-ethoxycoumarin as substrate at 10 uM in presence of NADPH by fluorimetric analysis relative to control; type: ADME; conditions: probe 3-cyano-7-ethoxycoumarin
# [8] = target: Cytochrome P450 2C19 (Homo sapiens, UniProt P33261); assay: Inhibition of human recombinant CYP2C19 expressed in baculovirus infected insect cells using EOMCC as substrate in presence of NADPH by fluorimetric analysis relative to control; type: ADME; conditions: recombinant enzyme
# [9] = target: hERG (KCNH2) (Homo sapiens, UniProt Q12809); assay: Inhibition of tracer Red binding to human ERG expressed in membranes at 10 uM after 4 hrs by fluorescence polarization assay relative to control; conditions: membranes expressing human ERG, probe tracer Red
# [10] = Solubility of the compound in PBS buffer at pH 7.8 after 1 hr by HPLC analysis; type: physicochemical
# [11] = target: Calcium/calmodulin-dependent protein kinase type II subunit alpha (Homo sapiens) (UniProt Q9UQM7); assay: Inhibition of human recombinant CAMKA2A at 1 uM using Ulight-CGSGSGRPRTSSFAEG as substrate measured after 30 mins by LANCE assay relative to control
# In short: (§2)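 Kinase panel run by an outside provider (Eurofins Cerep) in a LANCE assay, single test concentration of 1 µM, results as percent inhibition.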
# [12] = target: Ephrin type-B receptor 4 (Homo sapiens) (UniProt P54760); assay: Inhibition of human recombinant EPHB4 at 1 uM using Ulight-TK peptide as substrate measured after 90 mins in presence of ATP by LANCE assay relative to control; in short: as §2
# [13] = target: Mitogen-activated protein kinase 1 (Homo sapiens) (UniProt P28482); assay: Inhibition of human recombinant ERK2 at 1 uM using Ulight-CFFKNIVTPRTPPPSQGK-amide as substrate measured after 15 mins in presence of ATP by LANCE assay relative to control; in short: as §2
# [14] = target: Fibroblast growth factor receptor 1 (Homo sapiens) (UniProt P11362); assay: Inhibition of human recombinant FGFR at 1 uM using Ulight-CAGAGAIETDKEYYTVKD as substrate measured after 60 mins in presence of ATP by LANCE assay relative to control; in short: as §2
# [15] = target: Fibroblast growth factor receptor 3 (Homo sapiens) (UniProt P22607); assay: Inhibition of human recombinant FGFR3 at 1 uM using Ulight-CAGAGAIETDKEYYTVKD as substrate measured after 90 mins in presence of ATP by LANCE assay relative to control; in short: as §2
# [16] = target: T1, Glycogen synthase kinase-3 beta; assay: Inhibition of human recombinant GSK3beta at 1 uM using Ulight-CFFKNIVTPRTPPPSQGK-amide as substrate measured after 90 mins in presence of ATP by LANCE assay relative to control; in short: as §2
# Target sequence in this assay (P49841 whole entry, looked up): as the sequence (P49841 whole entry) above
# [17] = target: Tyrosine-protein kinase JAK3 (Homo sapiens) (UniProt P52333); assay: Inhibition of human recombinant JAK3 at 1 uM using Ulight-CAGAGAIETDKEYYTVKD as substrate measured after 60 mins in presence of ATP by LANCE assay relative to control; in short: as §2
# [18] = target: Serine/threonine-protein kinase Nek2 (Homo sapiens) (UniProt P51955); assay: Inhibition of human recombinant NEK2 at 1 uM using Ulight-FLGFTYVAP as substrate measured after 60 mins in presence of ATP by LANCE assay relative to control; in short: as §2
# [19] = target: Serine/threonine-protein kinase PLK1 (Homo sapiens) (UniProt P53350); assay: Inhibition of human recombinant PLK1 at 1 uM using Ulight-FLGFTYVAP as substrate measured after 60 mins in presence of ATP by LANCE assay relative to control; in short: as §2
# [20] = target: Mitogen-activated protein kinase 14 (Homo sapiens, UniProt Q16539); assay: Inhibition of human recombinant SAPK2A at 1 uM using Ulight-CFFKNIVTPRTPPPSQGK-amide as substrate measured after 30 mins in presence of ATP by LANCE assay relative to control; in short: as §2
# [21] = target: Proto-oncogene tyrosine-protein kinase Src (Homo sapiens) (UniProt P12931); assay: Inhibition of human recombinant SRC at 1 uM using Ulight-Poly GAT[EAY(1:1:1)]n as substrate measured after 10 mins in presence of ATP by LANCE assay relative to control; in short: as §2
# [22] = Ratio of drug concentration in RjOrl:Swiss CD-1 mouse brain at 10 mg/kg, iv to IC50 for human recombinant full length GSK3beta; type: ADME, organism-based; conditions: in vivo
# In short: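 Adult male mice received a single 10 mg/kg intravenous dose. After the final plasma sample at 2 h, the mice were sacrificed and brains dissected. Brain concentration was measured by LC-MS and related to the in vitro IC50 values for GSK3β and p38α.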
# Mitogen-activated protein kinase 14, sequence (Q16539 whole entry): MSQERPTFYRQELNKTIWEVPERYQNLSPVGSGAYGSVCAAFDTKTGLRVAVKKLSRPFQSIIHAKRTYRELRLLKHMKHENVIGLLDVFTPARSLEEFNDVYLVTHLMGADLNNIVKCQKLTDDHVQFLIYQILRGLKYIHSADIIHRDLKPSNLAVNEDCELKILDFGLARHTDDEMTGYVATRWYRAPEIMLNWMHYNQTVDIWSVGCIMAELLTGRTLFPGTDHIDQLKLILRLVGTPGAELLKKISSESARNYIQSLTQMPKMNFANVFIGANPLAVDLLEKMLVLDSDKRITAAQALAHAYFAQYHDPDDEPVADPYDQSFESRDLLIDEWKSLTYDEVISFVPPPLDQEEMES
# Glycogen synthase kinase-3 alpha, sequence (P49840 whole entry): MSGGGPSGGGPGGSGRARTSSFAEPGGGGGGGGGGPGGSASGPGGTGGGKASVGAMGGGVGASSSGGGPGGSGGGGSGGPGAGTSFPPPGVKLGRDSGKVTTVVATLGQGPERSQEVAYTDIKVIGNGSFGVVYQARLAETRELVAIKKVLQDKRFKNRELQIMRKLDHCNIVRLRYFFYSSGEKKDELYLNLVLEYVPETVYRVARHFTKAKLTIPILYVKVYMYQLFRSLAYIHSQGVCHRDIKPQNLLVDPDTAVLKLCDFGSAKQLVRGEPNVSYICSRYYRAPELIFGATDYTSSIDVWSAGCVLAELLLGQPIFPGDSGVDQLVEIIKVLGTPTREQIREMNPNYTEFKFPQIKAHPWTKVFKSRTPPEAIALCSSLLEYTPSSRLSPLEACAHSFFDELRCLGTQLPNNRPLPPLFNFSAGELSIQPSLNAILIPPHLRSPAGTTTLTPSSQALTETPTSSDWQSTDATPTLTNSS
# Proto-oncogene tyrosine-protein kinase Src (Homo sapiens), sequence (P12931 2-536 limits assumed): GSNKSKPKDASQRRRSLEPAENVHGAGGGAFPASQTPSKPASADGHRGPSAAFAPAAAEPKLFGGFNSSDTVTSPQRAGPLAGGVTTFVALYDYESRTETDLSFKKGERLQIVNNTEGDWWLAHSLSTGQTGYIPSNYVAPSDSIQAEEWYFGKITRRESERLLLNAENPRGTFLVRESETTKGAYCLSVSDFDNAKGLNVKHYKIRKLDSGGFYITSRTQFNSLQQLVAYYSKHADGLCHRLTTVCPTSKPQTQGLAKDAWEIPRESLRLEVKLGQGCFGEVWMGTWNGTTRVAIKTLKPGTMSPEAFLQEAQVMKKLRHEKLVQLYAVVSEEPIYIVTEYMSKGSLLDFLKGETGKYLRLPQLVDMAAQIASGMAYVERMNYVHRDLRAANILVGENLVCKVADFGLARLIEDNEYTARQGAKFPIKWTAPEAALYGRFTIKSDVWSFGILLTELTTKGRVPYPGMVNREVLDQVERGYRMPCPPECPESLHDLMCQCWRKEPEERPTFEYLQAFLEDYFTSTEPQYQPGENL
# Fibroblast growth factor receptor 1 (Homo sapiens), sequence (P11362 22-822 limits assumed): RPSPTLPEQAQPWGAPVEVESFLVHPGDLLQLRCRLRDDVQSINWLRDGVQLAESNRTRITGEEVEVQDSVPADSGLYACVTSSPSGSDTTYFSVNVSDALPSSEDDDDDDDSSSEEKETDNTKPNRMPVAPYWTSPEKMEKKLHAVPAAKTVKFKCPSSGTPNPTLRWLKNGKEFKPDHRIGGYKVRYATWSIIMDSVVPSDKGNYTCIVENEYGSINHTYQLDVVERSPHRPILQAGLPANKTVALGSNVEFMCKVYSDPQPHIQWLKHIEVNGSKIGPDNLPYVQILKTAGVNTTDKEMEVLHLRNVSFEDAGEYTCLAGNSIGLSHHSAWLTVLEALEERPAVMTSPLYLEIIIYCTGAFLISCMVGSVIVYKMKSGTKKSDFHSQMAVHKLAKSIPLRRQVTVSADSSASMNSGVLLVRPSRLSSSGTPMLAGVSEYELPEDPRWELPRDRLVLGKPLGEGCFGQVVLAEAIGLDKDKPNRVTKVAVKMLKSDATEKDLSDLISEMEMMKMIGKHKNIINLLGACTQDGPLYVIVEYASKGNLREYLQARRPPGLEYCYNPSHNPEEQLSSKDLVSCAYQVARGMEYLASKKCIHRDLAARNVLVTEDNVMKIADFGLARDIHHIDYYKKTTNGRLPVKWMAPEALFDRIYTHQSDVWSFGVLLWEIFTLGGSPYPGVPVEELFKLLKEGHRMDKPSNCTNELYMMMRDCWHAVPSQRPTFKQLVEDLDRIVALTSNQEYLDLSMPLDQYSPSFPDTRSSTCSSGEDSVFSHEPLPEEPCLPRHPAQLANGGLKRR
# hERG (KCNH2), sequence (Q12809 whole entry): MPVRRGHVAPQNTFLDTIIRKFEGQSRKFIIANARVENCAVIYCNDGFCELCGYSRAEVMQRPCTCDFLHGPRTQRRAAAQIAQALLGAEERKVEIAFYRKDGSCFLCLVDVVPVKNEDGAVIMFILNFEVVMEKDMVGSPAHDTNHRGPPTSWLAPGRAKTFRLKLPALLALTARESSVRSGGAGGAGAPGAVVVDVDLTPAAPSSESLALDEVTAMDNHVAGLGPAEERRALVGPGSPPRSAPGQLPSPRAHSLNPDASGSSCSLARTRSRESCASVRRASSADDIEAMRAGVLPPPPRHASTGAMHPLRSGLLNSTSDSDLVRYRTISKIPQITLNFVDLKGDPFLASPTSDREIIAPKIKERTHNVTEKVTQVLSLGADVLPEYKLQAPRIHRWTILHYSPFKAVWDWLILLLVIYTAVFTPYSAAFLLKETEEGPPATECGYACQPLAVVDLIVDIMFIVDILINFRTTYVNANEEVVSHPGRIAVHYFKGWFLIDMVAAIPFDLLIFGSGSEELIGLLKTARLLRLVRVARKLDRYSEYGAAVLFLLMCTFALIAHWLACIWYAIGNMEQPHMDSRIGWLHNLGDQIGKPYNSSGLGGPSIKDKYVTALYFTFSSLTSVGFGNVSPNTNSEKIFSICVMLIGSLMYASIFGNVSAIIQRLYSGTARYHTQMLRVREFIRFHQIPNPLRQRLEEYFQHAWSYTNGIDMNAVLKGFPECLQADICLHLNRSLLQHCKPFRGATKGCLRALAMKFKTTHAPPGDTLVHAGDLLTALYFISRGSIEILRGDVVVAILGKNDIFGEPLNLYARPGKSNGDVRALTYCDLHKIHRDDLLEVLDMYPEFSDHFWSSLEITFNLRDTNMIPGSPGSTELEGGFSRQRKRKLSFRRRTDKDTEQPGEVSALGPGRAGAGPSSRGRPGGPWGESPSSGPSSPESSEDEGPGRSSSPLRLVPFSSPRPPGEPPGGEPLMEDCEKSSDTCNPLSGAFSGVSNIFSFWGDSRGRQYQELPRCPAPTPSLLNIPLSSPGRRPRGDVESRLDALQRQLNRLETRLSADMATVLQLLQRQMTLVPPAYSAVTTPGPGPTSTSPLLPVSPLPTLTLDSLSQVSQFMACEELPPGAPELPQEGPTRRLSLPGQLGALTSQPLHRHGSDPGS
# Serine/threonine-protein kinase PLK1 (Homo sapiens), sequence (P53350 whole entry): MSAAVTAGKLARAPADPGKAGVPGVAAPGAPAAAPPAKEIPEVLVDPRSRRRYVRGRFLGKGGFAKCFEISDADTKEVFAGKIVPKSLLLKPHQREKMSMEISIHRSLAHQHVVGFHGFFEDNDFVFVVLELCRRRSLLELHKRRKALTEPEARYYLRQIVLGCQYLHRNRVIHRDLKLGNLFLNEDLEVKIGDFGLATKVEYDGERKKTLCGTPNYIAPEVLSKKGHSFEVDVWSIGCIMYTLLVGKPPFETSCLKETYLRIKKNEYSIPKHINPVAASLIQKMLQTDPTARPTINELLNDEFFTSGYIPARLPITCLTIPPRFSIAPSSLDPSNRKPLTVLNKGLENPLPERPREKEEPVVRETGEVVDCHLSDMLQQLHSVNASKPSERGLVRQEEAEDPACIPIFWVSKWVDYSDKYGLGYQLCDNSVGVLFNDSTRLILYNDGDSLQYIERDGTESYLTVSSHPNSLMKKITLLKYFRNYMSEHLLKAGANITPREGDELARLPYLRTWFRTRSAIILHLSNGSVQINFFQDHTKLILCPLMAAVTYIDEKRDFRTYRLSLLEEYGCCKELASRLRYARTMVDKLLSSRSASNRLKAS
# CYP1A2, sequence (P05177 whole entry): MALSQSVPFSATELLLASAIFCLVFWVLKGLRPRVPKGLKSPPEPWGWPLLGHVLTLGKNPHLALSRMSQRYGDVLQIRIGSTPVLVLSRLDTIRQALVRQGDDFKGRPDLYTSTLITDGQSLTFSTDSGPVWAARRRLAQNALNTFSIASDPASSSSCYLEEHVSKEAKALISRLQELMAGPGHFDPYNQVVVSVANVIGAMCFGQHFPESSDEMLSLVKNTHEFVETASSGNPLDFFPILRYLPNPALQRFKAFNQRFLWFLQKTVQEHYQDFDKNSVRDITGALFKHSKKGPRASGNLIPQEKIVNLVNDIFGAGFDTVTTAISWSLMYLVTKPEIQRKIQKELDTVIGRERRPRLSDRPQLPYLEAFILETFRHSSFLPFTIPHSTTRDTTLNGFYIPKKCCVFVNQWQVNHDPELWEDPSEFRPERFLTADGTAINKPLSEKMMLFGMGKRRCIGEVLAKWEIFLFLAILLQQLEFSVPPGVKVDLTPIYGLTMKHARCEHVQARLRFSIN
smiles,measurement,setting,value
CCc1nc(-c2ccc(F)cc2)c(-c2ccnc(NC(=O)C3CC3)c2)[nH]1,IC50,[1],35 to 45.6 nM
same,IC50,[2],301 nM
same,IC50,[3],108 nM
same,remaining at 20 min,[4],93.4%
same,remaining at 4 h,[5],98.3%
same,concentration at 10 min,[6],850 ng/mL
same,inhibition at 10 µM,[7],83.6%
same,inhibition (INH),[8],81.7%
same,"inhibition at 4 h, 10 µM",[9],43.3%
same,solubility at 1 h,[10],155 µg/mL
same,inhibition,[11],-2.55%
same,inhibition,[12],94.7%
same,inhibition,[13],10.9%
same,inhibition,[14],47%
same,inhibition,[15],64.5%
same,inhibition,[16],97%
same,inhibition,[17],24.8%
same,inhibition,[18],-1.98%
same,inhibition,[19],2.78%
same,inhibition,[20],93.6%
same,inhibition,[21],51.6%
same,Ratio,[22],1.1
